Consider seven compounds from PMC3739880 (The FASEB Journal, 2011).

The test system of test [1] is Y16141 cells expressing human ortholog of Ddi1. The test is described as follows: Yeast cell morphology, Y16141 with human Ddi1 construct. As to conditions: 25 μM inhibitor; yeast transformed to express the human ortholog of Ddi1. It counts as cell-based, S. cerevisiae. The gist of the method: (§1)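 DDI1-knockout Y16141 carried pVTL260, either alone or encoding full-length Ddi1 orthologs, introduced by lithium acetate transformation. Grown 24 h at 30°C in selective minimal medium with or without 25 μM inhibitor. Morphology examined by phase-contrast microscopy at ×100, with images captured digitally. Fraction of cells with greatly enlarged morphology was recorded.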

A further test deals with T1, S. cerevisiae Ddi1 (Saccharomyces cerevisiae, UniProt P40087).
T1 sequence (P40087 1-428): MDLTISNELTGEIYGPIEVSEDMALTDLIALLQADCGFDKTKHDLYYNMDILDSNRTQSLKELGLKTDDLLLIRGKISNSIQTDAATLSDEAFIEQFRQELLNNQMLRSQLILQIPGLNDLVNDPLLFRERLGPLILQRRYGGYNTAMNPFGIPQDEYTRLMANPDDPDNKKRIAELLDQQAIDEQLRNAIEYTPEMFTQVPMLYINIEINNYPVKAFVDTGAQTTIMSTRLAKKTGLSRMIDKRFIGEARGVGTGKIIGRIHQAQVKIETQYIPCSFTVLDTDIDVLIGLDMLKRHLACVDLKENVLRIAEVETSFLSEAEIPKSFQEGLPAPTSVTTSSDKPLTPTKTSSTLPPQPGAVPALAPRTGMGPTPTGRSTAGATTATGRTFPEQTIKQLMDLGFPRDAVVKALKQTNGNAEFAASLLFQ
The test is described as follows: Proteinase inhibitor assay. As to conditions: for inhibition at 25 µM: read-out: Y16141 Ddi1, Inhibition at 25 μM (%). In kind it is cell-based. The gist of the method:
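S. cerevisiae Ddi1 was expressed from pVTL260 in DDI1-knockout Y16141, transformed by lithium acetate. Colony precultured overnight at 30°C in selective minimal medium, then shaken 48 h at 30°C to A600 ~2 with or without inhibitor (25 μM, or a titration).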

The test system of test [2] is Y16141 cells expressing Saccharomyces Ddi1. The test is described as follows: Yeast cell morphology, Y16141 with Saccharomyces Ddi1 construct. In kind it is cell-based, S. cerevisiae. As to conditions: 25 μM inhibitor, 24 h. The gist of the method: as §1
Another test deals with T2, human Ddi1 (Homo sapiens, UniProt Q8WTU0).
T2 sequence (Q8WTU0 1-396): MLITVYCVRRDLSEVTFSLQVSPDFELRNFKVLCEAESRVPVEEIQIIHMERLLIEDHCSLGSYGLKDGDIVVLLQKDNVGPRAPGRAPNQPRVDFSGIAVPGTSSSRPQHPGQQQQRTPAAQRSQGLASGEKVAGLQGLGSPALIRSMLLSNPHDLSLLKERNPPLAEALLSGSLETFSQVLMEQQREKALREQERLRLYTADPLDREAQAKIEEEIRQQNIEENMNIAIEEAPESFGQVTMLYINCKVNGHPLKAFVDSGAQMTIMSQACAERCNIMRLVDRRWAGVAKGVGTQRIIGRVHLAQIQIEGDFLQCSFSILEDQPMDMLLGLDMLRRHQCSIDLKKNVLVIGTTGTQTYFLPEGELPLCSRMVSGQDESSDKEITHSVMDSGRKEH
The test is described as follows: Proteinase inhibitor assay. As to conditions: for inhibition at 25 µM: read-out: Y16141 human, Inhibition at 25 μM (%). In kind it is cell-based. In outline:
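Yeast DDI1-knockout Y16141 (BY4742 derivative) carrying the human Ddi1 ortholog in pVTL260, grown in selective minimal medium. Cultures shaken 48 h at 30°C to A600 ~2 with or without inhibitor (25 μM, or titrated). Supernatant protein measured against a BSA standard and expressed per mg dried-pellet weight. IC50 from a 4-parameter logistic fit. Means ± se, n=6.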

The target in the next test is T3, Leishmania Ddi1 (Leishmania major, UniProt I7HUG0).
T3 sequence (I7HUG0 148-390): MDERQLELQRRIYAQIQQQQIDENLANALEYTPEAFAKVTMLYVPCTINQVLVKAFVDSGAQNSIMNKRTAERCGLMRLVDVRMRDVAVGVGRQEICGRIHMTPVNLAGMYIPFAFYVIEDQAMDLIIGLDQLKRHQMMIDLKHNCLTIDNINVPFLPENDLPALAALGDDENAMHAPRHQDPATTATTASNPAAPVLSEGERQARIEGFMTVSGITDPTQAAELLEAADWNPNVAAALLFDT
The test is described as follows: Proteinase inhibitor assay. In kind it is cell-based, L. major. As to conditions: for inhibition at 25 µM: read-out: Y16141 Leishmania, Inhibition at 25 μM (%).

The subject of test [3] is Y16141 cells transformed with pVTL260 plasmid. The test is described as follows: Yeast cell morphology, knockout yeast transformed with plasmid alone. It counts as cell-based, S. cerevisiae. As to conditions: 25 μM inhibitor. In outline:
as §1

Test [4] has as its system wild-type S. cerevisiae BY4742. The test is described as follows: Proteinase inhibitor assay. It counts as cell-based. Conditions: Saccharomyces cerevisiae, read-out: BY4742, inhibition at 25 μM (%). The gist of the method: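 Wild-type BY4742 colony precultured overnight at 30°C in selective minimal medium, then shaken 48 h at 30°C to A600 ~2 with or without 25 μM inhibitor. Cells pelleted by centrifugation. Supernatant protein measured by RC DC assay with BSA standard and expressed as mg secreted per mg dry weight of pellet dried at 100°C. n=6.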

The test system of a further test is L. amazonensis. Conditions: read-out: IC50, inhibition of cellular growth and multiplication with L. amazonensis; parasites in culture; cited from earlier work.
In the next test the test system is L. major. Conditions: read-out: IC50, growth inhibition in L. major; parasites in culture; cited from earlier work.
The next test deals with Leishmania donovani. As to conditions: cited from earlier work.
The next test concerns L. infantum. As to conditions: cited from earlier work.
Test [5] concerns Y16141 cells expressing L. major Ddi1 ortholog. The test is described as follows: Yeast cell morphology, Y16141 with Leishmania Ddi1 construct. Conditions: 25 μM inhibitor, 24 h. In kind it is cell-based, S. cerevisiae. The gist of the method:
as §1

What is called IC50 is the concentration at which inhibition is half-maximal. For orientation: inhibition means the change of the read-out against control, counted positive when it falls.

Consider `CC(C)CN(C[C@@H](O)[C@H](Cc1ccccc1)NC(=O)O[C@H]1CCOC1)S(=O)(=O)c1ccc(N)cc1` [Amprenavir], for which the “effect on cell morphology” value in [1] and in test [3] was “no effects” each time. Also, the IC50 against S. cerevisiae Ddi1 is 2.8 ± 0.2 µM; against Leishmania Ddi1, 5.7 ± 0.7 µM; in the test with L. amazonensis, 62 µM. Moreover, the inhibition at 25 µM at S. cerevisiae Ddi1 is 95%; at human Ddi1 it was 9%; at Leishmania Ddi1, 100%; in test [4], 91%. Besides, the “cells with greatly enlarged morphologies (% of cells)” value in [2] is ~75 % of cells.

Take `CC(C)(C)NC(=O)[C@@H]1CN(Cc2cccnc2)CCN1C[C@@H](O)C[C@@H](Cc1ccccc1)C(=O)N[C@H]1c2ccccc2C[C@H]1O` [Indinavir]: the inhibition at 25 µM at S. cerevisiae Ddi1 was 24%; on human Ddi1, 38%; on Leishmania Ddi1 it was 100%; in test [4], 36%. For the same compound, the IC50 was 8 µM in the test on L. major and 3 ± 0.2 µM against Leishmania Ddi1.

Regarding `Cc1cccc(C)c1OCC(=O)N[C@@H](Cc1ccccc1)[C@@H](O)C[C@H](Cc1ccccc1)NC(=O)[C@H](C(C)C)N1CCCNC1=O` [Lopinavir], the inhibition at 25 µM was 6% on S. cerevisiae Ddi1, 0% at human Ddi1, 38% at Leishmania Ddi1 and 6% in test [4]. The IC50 at Leishmania Ddi1 was 56 ± 4 µM; in the test with L. amazonensis it was 16 µM.

`Cc1c(O)cccc1C(=O)N[C@@H](CSc1ccccc1)[C@H](O)CN1C[C@H]2CCCC[C@H]2C[C@H]1C(=O)NC(C)(C)C` [Nelfinavir]: the “effect on cell morphology” value in test [1] and in test [3] was “no effects” throughout. Besides, the inhibition at 25 µM at S. cerevisiae Ddi1 is 40%; on human Ddi1, 97%; on Leishmania Ddi1, 100%; in test [4] it was 50%. The IC50 at human Ddi1 was 3.4 ± 0.4 µM; against Leishmania Ddi1 it was 0.44 ± 0.03 µM; in the test with L. amazonensis, 15 µM. In addition, the “sensitivity of Leishmania donovani” value in the test with Leishmania donovani was “tens of micromolar range”. This compound also registered a Hill slope factor on Leishmania Ddi1 (Y16141 expressing the L. major Ddi1 ortholog, Eq. 1 fit) of 0.72 ± 0.04. Also, the “sensitivity of L. infantum” value in the test on L. infantum was “tens of micromolar range”. The “cells with greatly enlarged morphologies (% of cells)” value in test [5] is reported as ~95 % of cells.

Regarding `CC(C)c1nc(CN(C)C(=O)N[C@H](C(=O)N[C@@H](Cc2ccccc2)C[C@H](O)[C@H](Cc2ccccc2)NC(=O)OCc2cncs2)C(C)C)cs1` [Ritonavir], the inhibition at 25 µM came out at 0% on S. cerevisiae Ddi1, 3% at human Ddi1, 22% on Leishmania Ddi1 and 1% in [4].

Turning to `CC(C)(C)NC(=O)[C@@H]1C[C@@H]2CCCC[C@@H]2CN1C[C@@H](O)[C@H](Cc1ccccc1)NC(=O)[C@H](CC(N)=O)NC(=O)c1ccc2ccccc2n1` [Saquinavir], the inhibition at 25 µM was found to be 24% at S. cerevisiae Ddi1, 18% at human Ddi1, 100% on Leishmania Ddi1 and 31% in test [4]. Besides, the results for the IC50 in the test on L. major and at Leishmania Ddi1 were 7 µM and 2.8 ± 0.3 µM, respectively.

Regarding `CCC[C@@]1(CCc2ccccc2)CC(O)=C([C@H](CC)c2cccc(NS(=O)(=O)c3ccc(C(F)(F)F)cn3)c2)C(=O)O1` [Tipranavir], the inhibition at 25 µM stood at 86% at S. cerevisiae Ddi1, 90% at human Ddi1, 97% on Leishmania Ddi1 and 58% in [4]. In addition, the IC50 was determined as 1.5 ± 0.2 µM against human Ddi1 and 2.9 ± 0.2 µM at Leishmania Ddi1.
